Assay outcomes as filed in PubChem.
PglD DTNB: PglD (C. jejuni) enzyme inhibition; purified PglD enzyme, DTNB colorimetric CoA detection; hit rate 0.098% among 360,000; inhibition, % at 12.5 µM; AID 602405; in the data active means inhibition above about 16%, passing the limit was not always enough; inconclusive means no clear call, values can overlap the other calls
Env fusion inh: inhibitors of HIV Env-mediated cell fusion; inhibition, % at 12.3 µM; hit rate 1.1% among 360,000; HeLa-JRFL Env/CEM21 cell fusion, luciferase;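 active means mean replicate inhibition score of at least 50 and every replicate individually at or above 50; inconclusive means only one of the two criteria met; inactive means mean below 50 and not all replicates reaching 50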;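 further: 0% = plate neutral controls and 100% = maraviroc near 300 nM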
FN deposition inh: fibronectin deposition inhibition; AH1F fibroblasts, Alexa488-fibronectin deposition fluorescence, overnight; inhibition, % at 12.6 µM; hit rate 0.086% among 350,000;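 active means mean inhibition across replicates of 30% or more, regardless of how many single replicates reach that level; inconclusive means mean under 30% yet at least half of replicates reach 30%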;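 further: positive control wells lacked labelled fibronectin entirely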
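Test system: AH1F fibroblast monolayer depositing Alexa488-labelled fibronectin into matrix. Input: 10000 cells per well. Technique: fluorescence, ex 485 nm, em 525 nm. Buffer or medium: DMEM plus 2% serum, read in PBS. Timing: 1 h cell adhesion before compound, then overnight fibronectin incubation. Compound: single dose, pinned. Read-out basis: inhibition from reduced deposited-fibronectin fluorescence.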
DENV2 CPE: inhibitors of DENV2 cytopathic effect. DENV2-infected cells, cytopathic effect rescue, plate reader. AID 651640. hit rate 1.7% among 350,000. CPE inhibition, % at 9.99 µM; in the data active means CPE inhibition above about 20%, passing the limit was not always enough; inconclusive means no clear call, values can overlap the other calls; tested in BHK-21 cells;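 further: 0% = median of neutral control wells and 100% = median of positive control wells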
PGC1a acetyl inh: modulators of PGC1a acetylation. U2OS PGC1a acetylation, AlphaScreen anti-acetyl-lysine; with virally co-expressed GCN5 acetyltransferase. hit rate 0.17% among 350,000. inhibition, % at 15.6 µM;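 active means every replicate shows inhibition of at least 40%; inconclusive means mean inhibition at least 40% but some replicate below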;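 further: 0% = neutral control wells and 100% = positive control wells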
rRNA inh HTS: inhibits bacterial ribosomal RNA function over humanized ribosomes; GFP signal change (wild-type ribosome), % (no concentration beside the values); E. coli WT GFP vs humanized-ribosome RFP mutants, fluorescence, 24 h; hits give low values; DMSO median 0, no signal -100; hit rate 1.6% among 350,000; AID 720706;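 active means significant combined selectivity score with lowered wild-type GFP, culture density cut under 30%, mutant RFP and density less affected; inactive means any of these conditions unmet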
* = called active by the depositor; u = inconclusive; x = not tested or not shown; [ ] = remark or other dose. An excerpt weighted towards active compounds, which were near 3.5% of everything screened.

SMILES	PglD DTNB	Env fusion inh	FN deposition inh	DENV2 CPE	PGC1a acetyl inh	rRNA inh HTS
Cc1nc(C(=O)Nc2ccc(Cl)cc2)sc1C1(C)CC(c2cccc([N+](=O)[O-])c2)=NO1 (centres undefined)	5.9	55.0*	9.1	14.2	x	13.0
CCCc1cn(CC[C@@H]2CC[C@@H](NS(=O)(=O)c3ccc(-c4ccccc4)cc3)[C@H](CO)O2)nn1	2.2	20.4[16.7 µM]	x	5.4	-7.4	-10.3
CN(C)C(=O)[C@H]1[C@H](CO)[C@H]2Cn3c(cccc3=O)[C@@H]1N2C(=O)c1ccccc1	-0.6	x	x	1.6	x	0.8
O=C(C[C@H]1CC[C@H]2[C@@H](COC[C@@H](O)CN2Cc2ccncc2)O1)NCC1CC1	2.6	x	5.3	-2.7	10.2	-0.5
CCCNC(=O)Nc1ccc2c(c1)C(=O)N(C)[C@H]1CC[C@@H](CC(=O)NCCCN(C)C)O[C@@H]1CO2	-0.5	x	3.9	17.7	-0.6	4.1
COCC(=O)N[C@H]1C=C[C@@H](CC(=O)NCc2ccccc2OC)O[C@H]1CO	0.5	7.0[16.7 µM]	-3.0	-3.3	-8.9	3.6
CC(C)NC(=O)N1CC[C@H]2[C@@H]1c1cc(C#Cc3cccnc3)ccc1N(C)[C@H]2CO	-2.3	x	-8.0	3.8	-1.2	-1.1
CCONc1ncnc2nonc12	-10.2	8.9	0.3	0.1	x	9.4
C[C@@H]1CN([C@H](C)CO)C(=O)c2cc(C3=CCCCC3)cnc2O[C@@H]1CN(C)Cc1ccncc1	x	x	x	-5.6	5.1	-2.1
CC=Cc1ccc2n(c1=O)C[C@H]1[C@H](CO)[C@@H](C(=O)N(C)C)N(Cc3cccc(F)c3)[C@@H]21 (mixture of isomers)	0.0	x	x	55.7*	x	-1.4
N#C[C@H]1[C@@H](c2ccccc2C2=CCCC2)[C@@H](CO)N1C(=O)C1CCOCC1	x	x	-7.6	35.6*	1.7	1.4
CC(C)(C)OC(=O)N[C@@H](Cc1ccccc1)c1nnc(S(=O)(=O)Cc2ccccc2)o1	x	47.5	x	x	x	x
COc1ccc(S(=O)(=O)N2CCC(C(=O)N[C@H](C(=O)NCc3ccccc3)C(C)C)CC2)cc1	-1.5	-15.0	-4.4	47.1*	-5.8	4.6
O=C(NNC(=O)c1cnccn1)c1ccc(Cl)cc1	x	2.5	-2.3	-6.3	x	-39.1*
Cc1ccc(NC(=O)c2cc(CC(C)C)nc3ccccc23)cc1	1.2	67.5*	4.3	2.6	-4.4	-7.9
C[C@@H]1CN([C@@H](C)CO)C(=O)Cc2cc(NS(=O)(=O)c3cn(C)cn3)ccc2O[C@@H]1CN(C)C(=O)Nc1ccc2c(c1)OCO2	4.8	3.5[16.7 µM]	x	28.2*	-3.3	1.0
CC(C)NC(=O)N(C)C[C@H]1Oc2ncc(C#CC3(O)CCCC3)cc2C(=O)N([C@@H](C)CO)C[C@@H]1C	-1.3	-6.7[16.7 µM]	-2.0	31.8*	1.5	-3.6
COc1ccc(OC(=O)N(C)C[C@H]2OCc3cn(nn3)CCCC(=O)N([C@@H](C)CO)C[C@@H]2C)cc1	-3.5	7.0[16.7 µM]	0.6	-2.8	-2.6	1.0
CN1C[C@H](O)COC[C@@H]2O[C@H](CC(=O)NC3CCC3)CC[C@H]21	2.5	-7.7[16.7 µM]	-9.9	10.7	7.0	5.6
Cc1ccc(Cn2c(-c3nonc3N)nc3ccccc32)cc1	1.8	x	x	x	-1.2	x
CNC[C@H]1Oc2cc(C#Cc3ccc(OC)cc3)ccc2S(=O)(=O)N([C@@H](C)CO)C[C@@H]1C	6.8	7.6[16.7 µM]	9.4	33.3*	-14.7	1.2
Cc1cc(Br)ccc1OCc1nnc(-c2ccccc2)o1	-2.8	-50.8	5.8	-7.8	-0.7	1.9
O=C(O)c1ccc(N/N=C/c2ccc(-c3cccc(Cl)c3)o2)cc1	1.5	-131.6	0.0	-5.6	-20.3	-39.0*
COc1ccc(NC(=O)N2CC[C@@H]3[C@@H](CO)N(C)c4ccc(Br)cc4[C@@H]32)cc1	1.2	x	-50.6	54.4*	-3.5	-13.7
CO[C@@H]1CN(C)C(=O)c2ccc(NS(=O)(=O)c3cn(C)cn3)cc2OC[C@@H](C)N(CC2CC2)C[C@H]1C	-2.1	x	-1.8	21.4*	-0.1	4.5
C[C@@H]1CCCCO[C@@H](CN(C)Cc2ccc(Cl)c(Cl)c2)[C@@H](C)CN([C@H](C)CO)C(=O)c2cc(NC(=O)c3ccncc3)ccc2O1	-1.9	-2.2[16.7 µM]	2.6	-5.7	-5.8	1.8
